Experimental data as given in ChEMBL document CHEMBL1152517, “Isocombretastatins A: 1,1-diarylethenes as potent inhibitors of tubulin polymerization and cytotoxic compounds” (Bioorg Med Chem, 2009).

Experiments:
A549 = experiment: Cytotoxicity against human A549 cells after 72 hrs by XTT assay; type: functional, cell-based; details: A549, 72 h
HeLa = experiment: Cytotoxicity against human HeLa cells after 72 hrs by XTT assay; type: functional, cell-based
HT-29 = experiment: Cytotoxicity against human HT-29 cells after 72 hrs by XTT assay; type: functional, cell-based; details: HT-29, 72 h
Bos taurus [1] = species: Bos taurus; experiment: Inhibition of calf brain tubulin polymerization at 20 uM after 20 mins by turbidimetric method
[2] = Inhibition of calf brain tubulin polymerization after 20 mins by turbidimetric method; design: species or system Bos taurus
In short: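 Microtubule protein at 1.0 mg/mL in 0.1 M MES, 1 mM EGTA, 1 mM MgCl2, 1 mM β-ME, 1.5 mM GTP, pH 6.7, with 4% DMSO. Preincubated with ligand 30 min at 20 °C, then 10 min on ice. Assembly started by shift from 4 to 37 °C and followed by turbidity at 450 nm. IC50 read graphically as 50% inhibition at 20 min. At least two independent experiments using different protein preparations.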

HL-60 = experiment: Cytotoxicity against human HL60 cells after 72 hrs by XTT assay; type: functional, cell-based; details: HL-60, 72 h
In short: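 Cells seeded per well (HeLa 1.5 × 10^3, HT-29 3 × 10^3, A-549 5 × 10^3, HL-60 3 × 10^3). Adherent lines attached for 24 h at 37 °C, 5% CO2. Compound exposure at various concentrations for 72 h. XTT/PMS reagent added, 4 h further incubation, formazan absorbance read at 490 nm (reference 655 nm). IC50 is concentration giving 50% proliferation inhibition. Mean of three independent experiments run in triplicate.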

Bos taurus [3] = species: Bos taurus; experiment: Inhibition of calf brain tubulin polymerization at 5 uM after 20 mins by turbidimetric method
Bos taurus [4] = species: Bos taurus; experiment: Inhibition of calf brain tubulin polymerization at 40 uM after 20 mins by turbidimetric method

inhibition (Bos taurus [1])	IC50 [2]	inhibition (Bos taurus [3])	inhibition (Bos taurus [4])	SMILES	IC50 (A549)	IC50 (HeLa)	IC50 (HT-29)	IC50 (HL-60)
34%	–	–	–	C=C(c1ccc2c(ccn2CC)c1)c1ccc(OC)c(OC)c1OC	> 10 µM	> 1 µM	> 1 µM	–
86%	18 µM	–	–	COc1cc(C(O)c2ccc3c(ccn3C)c2)cc(OC)c1OC (stereo not drawn)	–	–	–	–
95%	5.7 µM	–	–	CCn1ccc2cc(C(=O)c3cc(OC)c(OC)c(OC)c3)ccc21	–	–	0.034 µM	–
47%	5.6 µM	–	–	CCn1ccc2cc(C(=O)c3ccc(OC)c(OC)c3OC)ccc21	> 10 µM	0.45 µM	> 1 µM	> 1 µM
83%	6 µM	–	–	C=C(c1cc(OC)c(OC)c(OC)c1)c1ccc2c(ccn2CC)c1	–	0.017 µM	0.035 µM	–
9%	–	–	–	COc1ccc(C(O)c2ccc3c(ccn3C)c2)c(OC)c1OC (stereo not drawn)	> 10 µM	2.5 µM	–	–
41%	–	–	–	CCn1ccc2cc(C(O)c3cc(OC)c(OC)c(OC)c3)ccc21 (stereo not drawn)	> 10 µM	< 1 µM	> 10 µM	< 1 µM
0%	–	–	–	CCn1ccc2cc(C(O)c3ccc(OC)c(OC)c3OC)ccc21 (stereo not drawn)	> 10 µM	< 1 µM	> 10 µM	> 10 µM
–	7.9 µM	–	98%	COc1cc(C(=O)c2ccc3c(ccn3C)c2)cc(OC)c1OC	–	0.035 µM	–	–
–	–	–	0%	COc1cc(C(O)c2ccc3ccccc3c2)cc(OC)c1OC (stereo not drawn)	–	–	–	–

Second part, the compound before the results:

SMILES	inhibition (Bos taurus [1])	IC50 [2]	inhibition (Bos taurus [3])	inhibition (Bos taurus [4])	IC50 (A549)	IC50 (HeLa)	IC50 (HT-29)	IC50 (HL-60)
COc1cccc2c1C(=O)c1c(O)c3c(c(O)c1C2=O)C[C@@](O)(C(=O)CO)C[C@@H]3O[C@H]1C[C@H](N)[C@H](O)[C@H](C)O1 [DOXORUBICIN]	–	–	–	–	0.29 µM	0.19 µM	0.24 µM	0.027 µM
COc1ccc(C(=O)c2cc(OC)c(OC)c(OC)c2)cc1	20%	–	–	–	3.1 µM	0.037 µM	0.29 µM	0.27 µM
C=C(c1cc(OC)c(OC)c(OC)c1)c1ccc2ccccc2c1	82%	15 µM	–	–	0.36 µM	0.3 µM	0.25 µM	0.91 µM
C=C(c1ccc(OC)cc1)c1ccc(OC)c(OC)c1OC	16%	–	–	–	> 10 µM	0.3 µM	3.2 µM	0.48 µM
COc1ccc(C(O)c2ccc3ccccc3c2)c(OC)c1OC (stereo not drawn)	0%	–	–	–	> 10 µM	> 10 µM	> 10 µM	–
C=C(c1ccc2ccccc2c1)c1ccc(OC)c(OC)c1OC	11%	–	–	–	–	0.2 µM	> 10 µM	–
COc1ccc(C(=O)c2cc(OC)c(OC)c(OC)c2)cc1N	–	1.5 µM	81%	–	0.057 µM	0.03 µM	0.032 µM	0.03 µM
COc1ccc(C(=O)c2ccc3c(ccn3C)c2)c(OC)c1OC	40%	–	–	–	0.5 µM	0.03 µM	0.03 µM	–
COc1ccc(C(=O)c2cc(OC)c(OC)c(OC)c2)cc1O [PHENSTATIN]	94%	2.5 µM	–	–	0.29 µM	–	1.8 µM	0.031 µM
C=C(c1ccc(OC)c(N)c1)c1ccc(OC)c(OC)c1OC	32%	–	–	–	2.7 µM	0.06 µM	0.33 µM	0.23 µM
COc1ccc(C(=O)c2ccc3ccccc3c2)c(OC)c1OC	4%	–	–	–	> 10 µM	–	> 10 µM	3.3 µM
C=C(c1ccc(OC)c(O)c1)c1ccc(OC)c(OC)c1OC	86%	12.2 µM	–	–	0.22 µM	0.035 µM	0.31 µM	0.24 µM
C=C(c1ccc(OC)c([N+](=O)[O-])c1)c1ccc(OC)c(OC)c1OC	12%	–	–	–	> 10 µM	0.032 µM	2.9 µM	2.6 µM
COc1ccc(C(=O)c2ccc(OC)c(OC)c2OC)cc1	7%	–	–	–	> 10 µM	1.8 µM	3.1 µM	2 µM
COc1cc(C(=O)c2ccc3ccccc3c2)cc(OC)c1OC	–	1.1 µM	–	100%	–	0.044 µM	–	–
COc1ccc(C(=O)c2cc(OC)c(OC)c(OC)c2)cc1[N+](=O)[O-]	12%	–	–	–	> 10 µM	2.5 µM	2.9 µM	1.8 µM
COc1ccc(/C=C\c2cc(OC)c(OC)c(OC)c2)cc1O [COMBRETASTATIN A4]	–	3 µM	–	–	–	–	–	0.002 µM
